Blank lines part the entries; values can stand above or below the compound they belong to.
How the values were obtained:
[1] = molecular target: T1, Orexin/Hypocretin receptor type 1 (Homo sapiens, UniProt O43613); assay: Antagonist activity at OX1R (unknown origin)
T1 sequence (O43613 whole entry): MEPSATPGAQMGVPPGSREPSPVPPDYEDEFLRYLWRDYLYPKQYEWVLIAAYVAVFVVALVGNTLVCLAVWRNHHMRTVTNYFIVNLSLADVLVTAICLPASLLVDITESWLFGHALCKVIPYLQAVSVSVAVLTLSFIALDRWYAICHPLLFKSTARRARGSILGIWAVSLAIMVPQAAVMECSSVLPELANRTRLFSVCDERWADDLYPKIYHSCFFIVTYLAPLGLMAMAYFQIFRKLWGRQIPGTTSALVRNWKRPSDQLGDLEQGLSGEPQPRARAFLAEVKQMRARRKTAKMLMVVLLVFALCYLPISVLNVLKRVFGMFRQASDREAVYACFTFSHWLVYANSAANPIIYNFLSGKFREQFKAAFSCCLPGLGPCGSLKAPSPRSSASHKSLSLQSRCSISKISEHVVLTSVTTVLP

Orexin receptor type 2 = molecular target: T2, Orexin receptor type 2 (Homo sapiens, UniProt O43614); assay: Antagonist activity at OX2R (unknown origin)
T2 sequence (O43614 whole entry): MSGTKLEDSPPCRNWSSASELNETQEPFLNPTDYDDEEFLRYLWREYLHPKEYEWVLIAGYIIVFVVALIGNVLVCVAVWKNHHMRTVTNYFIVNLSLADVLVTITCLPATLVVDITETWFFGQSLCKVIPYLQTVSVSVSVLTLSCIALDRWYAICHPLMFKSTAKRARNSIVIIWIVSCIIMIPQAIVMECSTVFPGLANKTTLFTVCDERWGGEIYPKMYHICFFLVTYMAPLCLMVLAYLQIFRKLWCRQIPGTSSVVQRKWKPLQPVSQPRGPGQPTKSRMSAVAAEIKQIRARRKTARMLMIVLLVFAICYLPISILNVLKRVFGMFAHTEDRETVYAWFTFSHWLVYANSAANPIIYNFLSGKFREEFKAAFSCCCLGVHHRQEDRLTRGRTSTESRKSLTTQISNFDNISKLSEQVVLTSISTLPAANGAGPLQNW

Homo sapiens [2] = assay: Effect on sleep parameter in insomnia patient assessed as latency to persistent sleep time at 60 mg, po administered two consecutive nights 90 mins prior to sleep by polysomnography; assay type: functional
Homo sapiens [3] = assay: Effect on sleep parameter in insomnia patient assessed as latency to persistent sleep time at 10 mg, po administered two consecutive nights 90 mins prior to sleep by polysomnography; assay type: functional
Homo sapiens [4] = assay: Effect on sleep parameter in insomnia patient assessed as total sleep time at 60 mg, po administered two consecutive nights 90 mins prior to sleep by polysomnography; assay type: functional
Homo sapiens [5] = assay: Effect on sleep parameter in insomnia patient assessed as wake after sleep onset time at 10 mg, po administered two consecutive nights 90 mins prior to sleep by polysomnography; assay type: functional
Homo sapiens [6] = assay: Effect on sleep parameter in insomnia patient assessed as sleep efficiency at 60 mg, po administered two consecutive nights 90 mins prior to sleep by polysomnography; assay type: functional
Homo sapiens [7] = assay: Effect on sleep parameter in insomnia patient assessed as total sleep time at 30 mg, po administered two consecutive nights 90 mins prior to sleep by polysomnography; assay type: functional
Homo sapiens [8] = assay: Effect on sleep parameter in insomnia patient assessed as sleep efficiency at 10 mg, po administered two consecutive nights 90 mins prior to sleep by polysomnography; assay type: functional
[9] = (§1) Apparent half life of the compound in human; assay type: ADME, organism-based; settings: in vivo, read-out: t1/2(app) (converted)
Homo sapiens [10] = assay: Effect on sleep parameter in insomnia patient assessed as latency to persistent sleep time at 30 mg, po administered two consecutive nights 90 mins prior to sleep by polysomnography; assay type: functional
Homo sapiens [11] = assay: Effect on sleep parameter in insomnia patient assessed as sleep efficiency at 30 mg, po administered two consecutive nights 90 mins prior to sleep by polysomnography; assay type: functional
Plasma [12] = assay: Drug metabolism in human plasma assessed as (S)-2-(2-((1-(5-(4-fluorophenyl)-2-methylthiazole-4-carbonyl)piperidin-2-yl)methylcarbamoyl)-6-hydroxyphenyl)acetic acid formation at 30 mg, po by LSC analysis; assay type: ADME, organism-based; settings: in vivo
Method in brief: (§2)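 Eight healthy subjects received a single 30 mg oral dose of radiolabeled compound. Plasma extracts were profiled for metabolites, each expressed as a percentage of the radioactive dose.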

[13] = Half life in human plasma; assay type: ADME, organism-based
Homo sapiens [14] = assay: Effect on sleep parameter in insomnia patient assessed as total sleep time at 10 mg, po administered two consecutive nights 90 mins prior to sleep by polysomnography; assay type: functional
Plasma [15] = assay: Drug metabolism in human plasma assessed as 2-(((S)-1-(5-(4-fluorophenyl)-2-methylthiazole-4-carbonyl)piperidin-2-yl)methyl)-3,5-dihydroxy-3,4-dihydroisoquinolin-1(2H)-one formation at 30 mg, po by LSC analysis; assay type: ADME, organism-based; settings: in vivo; method in brief: as §2
Homo sapiens [16] = assay: Effect on sleep parameter in insomnia patient assessed as wake after sleep onset time at 30 mg, po administered two consecutive nights 90 mins prior to sleep by polysomnography; assay type: functional
Homo sapiens [17] = assay: Effect on sleep parameter in insomnia patient assessed as wake after sleep onset time at 60 mg, po administered two consecutive nights 90 mins prior to sleep by polysomnography; assay type: functional
Homo sapiens [18] = species on record: Homo sapiens; assay: as §1; assay type: ADME, organism-based; settings: in vivo

IC50 [1]: 13 nM | IC50 (Orexin receptor type 2): 18 nM
Structure (SMILES): CCN(CCN(C)c1nc2ccccc2o1)C(=O)c1cc(C)ccc1-n1nccn1

half-life [9]: 300 min | Drug metabolism (Plasma [12]): 11 %ID | half-life [13]: 240 min | Drug metabolism (Plasma [15]): 2 %ID
Structure (SMILES): Cc1nc(C(=O)N2CCCC[C@H]2CNC(=O)c2cccc3occc23)c(-c2ccc(F)cc2)s1 (stereo in doubt; form 1) [SB-649868]
Time (Homo sapiens [2]): -43.7 min | Time (Homo sapiens [3]): -26.1 min | Time (Homo sapiens [4]): 69.8 min | Time (Homo sapiens [5]): 3.2 min | Activity (Homo sapiens [6]): 14.6% | Time (Homo sapiens [7]): 49.7 min | Activity (Homo sapiens [8]): 4.7% | Time (Homo sapiens [10]): -33 min | Activity (Homo sapiens [11]): 10.4% | Time (Homo sapiens [14]): 22.4 min | Time (Homo sapiens [16]): -18.4 min | Time (Homo sapiens [17]): -29 min

IC50 [1]: 630 nM
Structure (SMILES): COc1cccc(OC)c1C(=O)N1CCCN(c2nc3ccc(Cl)cc3s2)CC1

t1/2(app) (Homo sapiens [18]): 39 h
Structure (SMILES): Cc1nc(C(=O)N2CCCC[C@H]2CNC(=O)c2cccc3occc23)c(-c2ccc(F)cc2)s1 (stereo in doubt; form 2) [SB-649868]

— ChEMBL document CHEMBL3769367, “Orexin Receptor Antagonists: New Therapeutic Agents for the Treatment of Insomnia” (J Med Chem, 2016)
